Measured values taken from ChEMBL document CHEMBL2150901, “Synthesis and biological activity of tricyclic cycloalkylimidazo-, pyrimido- and diazepinopurinediones” (Eur J Med Chem, 2011).
Active and inactive are the calls of the source. The rule behind the calls is not given here.

Assays:
Adenosine receptor A1 [1] = molecular target: T1, Adenosine receptor A1 (Homo sapiens, UniProt P30542); assay: Displacement of [3H]CCPA from human recombinant adenosine A1 receptor expressed in CHO cells; format: cell-based
T1 sequence (P30542 whole entry): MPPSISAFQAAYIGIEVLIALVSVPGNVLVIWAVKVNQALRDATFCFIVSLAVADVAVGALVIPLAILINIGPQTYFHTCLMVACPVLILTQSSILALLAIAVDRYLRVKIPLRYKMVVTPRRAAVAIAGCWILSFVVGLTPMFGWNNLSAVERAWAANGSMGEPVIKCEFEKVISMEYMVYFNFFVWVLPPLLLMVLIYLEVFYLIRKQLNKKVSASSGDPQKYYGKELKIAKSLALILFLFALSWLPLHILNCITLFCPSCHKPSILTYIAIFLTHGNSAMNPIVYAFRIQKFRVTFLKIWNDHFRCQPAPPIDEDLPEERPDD

Adenosine receptor A1 [2] = molecular target: T2, Adenosine receptor A1 (Rattus norvegicus, UniProt P25099); assay: Displacement of [3H]CCPA from adenosine A1 receptor in rat brain cortical membrane; format: cell membranes
T2 sequence (P25099 whole entry): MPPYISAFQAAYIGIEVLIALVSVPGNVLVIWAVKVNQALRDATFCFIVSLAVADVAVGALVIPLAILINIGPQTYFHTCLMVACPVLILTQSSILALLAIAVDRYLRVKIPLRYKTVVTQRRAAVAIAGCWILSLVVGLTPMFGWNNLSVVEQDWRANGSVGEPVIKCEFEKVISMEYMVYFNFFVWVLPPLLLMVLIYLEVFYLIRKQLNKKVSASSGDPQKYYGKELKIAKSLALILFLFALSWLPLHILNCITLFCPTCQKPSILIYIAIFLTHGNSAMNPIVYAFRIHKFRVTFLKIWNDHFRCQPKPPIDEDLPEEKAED

Rattus norvegicus [3] = assay: Neurotoxicity in Sprague-Dawley albino rat assessed as minimal motor impairment at 30 mg/kg, po after 0.5 hrs by rotorod test; format: toxicity, organism-based; set-up: dose 30 mg/kg, route oral; conditions: in vivo
Summary of the method: (§1)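 Male Sprague-Dawley albino rats (100–150 g), groups of 4. Oral suspension in 0.5% methylcellulose/water. Protection assessed by maximal electroshock or subcutaneous pentylenetetrazole; motor impairment by rotorod. Time points 0.25–4 h. Value is protected (or toxic)/tested animals.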

Mus musculus [4] = assay: Anticonvulsant activity in F1 albino mouse assessed as protection against maximal electroshock-induced seizures at 300 mg/kg, ip after 1 hr; format: functional, organism-based; set-up: dose 300 mg/kg
Summary of the method: (§2)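 Male albino F-1 mice (18–25 g), groups of 1–5 (rotorod 2–8). Compound given ip as a suspension in 0.5% methylcellulose at 30, 100 and 300 mg/kg. Seizures by maximal electroshock or subcutaneous pentylenetetrazole; neurotoxicity by rotorod. Read at 0.5 and 4 h, with some at 0.25, 1 and 2 h. Value is the minimum active dose, with protected (or toxic)/tested animals.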

Mus musculus [5] = assay: Anticonvulsant activity in F1 albino mouse assessed as protection against maximal electroshock-induced seizures at 300 mg/kg, ip after 4 hrs; format: functional, organism-based; set-up: dose 300 mg/kg; summary of the method: as §2
Adenosine receptor A2a = Adenosine receptor A2a (Homo sapiens, UniProt P29274); assay: Displacement of [3H]MSX-2 from human recombinant adenosine A2A receptor expressed in CHO cells; format: cell-based
Sequence of Adenosine receptor A2a (P29274 whole entry): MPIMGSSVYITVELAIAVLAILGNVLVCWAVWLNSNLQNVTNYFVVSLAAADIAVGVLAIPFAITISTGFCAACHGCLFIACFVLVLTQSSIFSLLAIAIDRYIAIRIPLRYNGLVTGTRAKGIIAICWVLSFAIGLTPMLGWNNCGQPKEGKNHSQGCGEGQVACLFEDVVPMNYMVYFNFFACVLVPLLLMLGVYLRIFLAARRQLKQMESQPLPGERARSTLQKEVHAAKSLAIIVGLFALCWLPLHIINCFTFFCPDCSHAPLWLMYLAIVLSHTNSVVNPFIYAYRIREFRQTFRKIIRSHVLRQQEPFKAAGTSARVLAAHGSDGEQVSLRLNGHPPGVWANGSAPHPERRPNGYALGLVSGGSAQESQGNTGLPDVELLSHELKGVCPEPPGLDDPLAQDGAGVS

Rattus norvegicus [6] = assay: Neurotoxicity in Sprague-Dawley albino rat assessed as minimal motor impairment at 30 mg/kg, po after 0.25 hrs by rotorod test; format: toxicity, organism-based; set-up: dose 30 mg/kg, route oral; conditions: in vivo; summary of the method: as §1
Mus musculus [7] = assay: Anticonvulsant activity in F1 albino mouse assessed as protection against subcutaneous pentylenetetrazole-induced seizures at 300 mg/kg, ip after 4 hrs; format: functional, organism-based; set-up: dose 300 mg/kg; summary of the method: as §2
[8] = molecular target: T3, Adenosine receptor A3 (Homo sapiens) (UniProt P0DMS8); assay: Displacement of [3H]PSB-11 from human recombinant adenosine A3 receptor expressed in CHO cells at 10 uM; format: cell-based
T3 sequence (whole entry): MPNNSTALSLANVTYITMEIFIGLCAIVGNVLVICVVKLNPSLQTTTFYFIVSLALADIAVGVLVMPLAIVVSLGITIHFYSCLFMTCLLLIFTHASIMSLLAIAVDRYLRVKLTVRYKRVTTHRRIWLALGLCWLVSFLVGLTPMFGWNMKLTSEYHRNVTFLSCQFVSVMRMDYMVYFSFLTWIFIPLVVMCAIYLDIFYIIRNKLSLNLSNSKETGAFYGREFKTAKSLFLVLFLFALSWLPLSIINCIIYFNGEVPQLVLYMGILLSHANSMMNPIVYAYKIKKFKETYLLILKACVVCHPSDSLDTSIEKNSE
Summary of the method: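 CHO cell membranes expressing the human receptor. Radioligands: A1 [3H]CCPA; A2B [3H]ZM241385 or [3H]PSB-603; A3 [3H]PSB-11. […] Potent compounds run at 6–7 concentrations spanning 3 orders of magnitude; Ki ± SEM.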

Rattus norvegicus [9] = assay: Anticonvulsant activity in Sprague-Dawley albino rat assessed as protection against subcutaneous pentylenetetrazole-induced seizures at 50 mg/kg, po after 0.25 hrs; format: functional, organism-based; set-up: dose 50 mg/kg; summary of the method: as §1

Ki (Adenosine receptor A1 [1]): 7130 nM | Ki (Adenosine receptor A1 [2]): 2390 nM | Ki (Adenosine receptor A2a): 417 nM | inhibition [8]: 1%
SMILES: Cn1c(=O)c2c(nc3n2CCCN3CC2CC2)n(C)c1=O
Activity (Rattus norvegicus [3]): Non-toxic | Activity (Mus musculus [4]): inactive | Activity (Mus musculus [5]): inactive | Activity (Rattus norvegicus [6]): Non-toxic | Activity (Mus musculus [7]): inactive | Activity (Rattus norvegicus [9]): inactive
